Experimental data reported in ChEMBL document CHEMBL4229549, “Discovery and structural characterization of peficitinib (ASP015K) as a novel and potent JAK inhibitor” (Bioorg Med Chem, 2018).

Legend:
[1] = Inhibition of JAK1/JAK3 in rat splenocytes assessed as reduction in IL-2-induced T cell proliferation; assay type: cell-based
Procedure, shortened: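 Male Lewis rat splenocytes, 1.5×10^6 cells/mL in RPMI1640 with 10% FBS and 50 µM 2-mercaptoethanol, primed with concanavalin A 24 h at 37°C to induce IL-2 receptor. Then incubated with IL-2 plus compound at designated concentrations for 3 days. Proliferation read by alamarBlue after 6 h (ex 545/em 590 nm). Duplicate or triplicate wells, IC50 by linear or Sigmoid-Emax regression.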

[2] = Intrinsic clearance in rat liver microsomes; assay type: ADME, microsome; conditions: read-out: CLH
Procedure, shortened: (§1)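 Compound at 0.2 or 1.0 µM incubated with male SD rat liver microsomes (0.2 mg protein/mL) plus 1 mM NADPH and 0.1 mM EDTA in 100 mM phosphate buffer at 37°C. Percentage remaining was measured by LC/MS/MS. Run in duplicate.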

[3] = biological target: T1, Tyrosine-protein kinase JAK3 (Homo sapiens, UniProt P52333); experiment: Inhibition of recombinant human N-terminal His-tagged JAK3 catalytic domain (795 to 1124 residues) expressed in baculovirus expression system using Biotin-Lyn-Substrate2 after 1 hr by ELISA
T1 sequence (P52333 whole entry): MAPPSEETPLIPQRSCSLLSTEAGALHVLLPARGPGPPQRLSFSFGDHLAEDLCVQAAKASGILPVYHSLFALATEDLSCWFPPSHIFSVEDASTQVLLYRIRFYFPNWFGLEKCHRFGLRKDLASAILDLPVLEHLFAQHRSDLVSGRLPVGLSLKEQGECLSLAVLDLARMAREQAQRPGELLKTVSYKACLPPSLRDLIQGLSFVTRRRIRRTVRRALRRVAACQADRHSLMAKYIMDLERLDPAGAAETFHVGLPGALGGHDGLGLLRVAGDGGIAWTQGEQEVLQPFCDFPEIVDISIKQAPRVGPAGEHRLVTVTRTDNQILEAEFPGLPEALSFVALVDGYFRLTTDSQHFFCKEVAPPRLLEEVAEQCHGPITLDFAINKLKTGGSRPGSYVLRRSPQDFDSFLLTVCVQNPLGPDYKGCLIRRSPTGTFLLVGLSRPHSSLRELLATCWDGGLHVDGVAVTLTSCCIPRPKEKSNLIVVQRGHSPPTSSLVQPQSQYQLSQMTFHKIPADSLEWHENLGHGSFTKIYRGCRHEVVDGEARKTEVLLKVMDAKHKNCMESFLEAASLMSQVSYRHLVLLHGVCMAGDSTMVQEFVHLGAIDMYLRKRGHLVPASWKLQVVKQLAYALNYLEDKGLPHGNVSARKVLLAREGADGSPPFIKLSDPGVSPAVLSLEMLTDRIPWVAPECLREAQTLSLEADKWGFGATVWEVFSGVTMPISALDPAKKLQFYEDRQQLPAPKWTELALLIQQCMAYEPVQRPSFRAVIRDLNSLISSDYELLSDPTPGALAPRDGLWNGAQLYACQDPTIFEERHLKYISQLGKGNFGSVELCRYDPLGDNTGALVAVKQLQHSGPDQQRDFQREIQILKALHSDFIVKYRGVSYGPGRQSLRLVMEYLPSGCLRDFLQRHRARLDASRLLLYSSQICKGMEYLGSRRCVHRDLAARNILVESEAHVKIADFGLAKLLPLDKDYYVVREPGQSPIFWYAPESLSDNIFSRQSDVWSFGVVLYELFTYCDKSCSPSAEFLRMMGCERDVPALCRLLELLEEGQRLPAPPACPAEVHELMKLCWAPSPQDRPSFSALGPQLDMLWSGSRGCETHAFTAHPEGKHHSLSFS
Procedure, shortened: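 Human JAK3 kinase domain with 250 nM biotinylated Lyn substrate peptide and 8 µM ATP (final). Reaction started with enzyme, run 1 h at room temperature on streptavidin plate. Phosphorylation read by anti-phosphotyrosine HRP ELISA. Run in duplicate.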

[4] = biological target: Tyrosine-protein kinase JAK1 (Homo sapiens, UniProt P23458); experiment: Inhibition of recombinant human N-terminal GST-tagged JAK1 catalytic domain (850 to 1154 residues) expressed in baculovirus expression system using Biotin-Lyn-Substrate2 after 1 hr by ELISA
Sequence of Tyrosine-protein kinase JAK1 (P23458 whole entry, the tested form may be a part): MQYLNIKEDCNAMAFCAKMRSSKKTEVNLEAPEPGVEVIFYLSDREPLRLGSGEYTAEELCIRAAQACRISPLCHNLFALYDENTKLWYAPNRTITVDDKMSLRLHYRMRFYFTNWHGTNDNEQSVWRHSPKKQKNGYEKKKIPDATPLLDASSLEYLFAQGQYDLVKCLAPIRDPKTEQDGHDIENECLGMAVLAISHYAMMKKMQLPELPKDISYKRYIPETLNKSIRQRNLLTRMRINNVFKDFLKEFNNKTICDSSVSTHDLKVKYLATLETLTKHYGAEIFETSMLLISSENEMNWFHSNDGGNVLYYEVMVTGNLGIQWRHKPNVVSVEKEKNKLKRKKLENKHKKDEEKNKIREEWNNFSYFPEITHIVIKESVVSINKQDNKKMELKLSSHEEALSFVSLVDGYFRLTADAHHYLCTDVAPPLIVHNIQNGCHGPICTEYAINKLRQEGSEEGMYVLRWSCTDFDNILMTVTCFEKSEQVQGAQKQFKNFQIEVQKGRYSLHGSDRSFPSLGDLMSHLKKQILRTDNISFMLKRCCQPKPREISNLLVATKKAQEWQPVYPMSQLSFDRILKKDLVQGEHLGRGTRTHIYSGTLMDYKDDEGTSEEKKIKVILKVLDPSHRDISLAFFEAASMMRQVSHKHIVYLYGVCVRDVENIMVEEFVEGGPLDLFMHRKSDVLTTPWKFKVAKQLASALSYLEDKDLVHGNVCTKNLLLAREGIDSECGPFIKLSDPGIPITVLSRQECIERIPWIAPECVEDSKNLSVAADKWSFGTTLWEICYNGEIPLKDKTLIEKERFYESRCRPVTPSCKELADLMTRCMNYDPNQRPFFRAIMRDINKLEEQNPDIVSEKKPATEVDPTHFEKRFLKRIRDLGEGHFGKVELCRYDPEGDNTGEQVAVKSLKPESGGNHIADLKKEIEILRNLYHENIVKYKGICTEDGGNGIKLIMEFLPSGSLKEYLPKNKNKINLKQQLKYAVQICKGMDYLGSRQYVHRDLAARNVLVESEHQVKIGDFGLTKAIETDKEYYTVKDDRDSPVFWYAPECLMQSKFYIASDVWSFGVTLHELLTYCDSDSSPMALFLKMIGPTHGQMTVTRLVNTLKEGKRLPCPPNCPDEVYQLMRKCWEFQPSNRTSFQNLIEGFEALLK

[5] = biological target: Tyrosine-protein kinase JAK2 (Homo sapiens, UniProt O60674); experiment: Inhibition of recombinant human N-terminal His-tagged JAK2 catalytic domain (826 to 1132 residues) expressed in baculovirus expression system using Biotin-Lyn-Substrate2 after 1 hr by ELISA
Sequence of Tyrosine-protein kinase JAK2 (O60674 whole entry, the tested form may be a part): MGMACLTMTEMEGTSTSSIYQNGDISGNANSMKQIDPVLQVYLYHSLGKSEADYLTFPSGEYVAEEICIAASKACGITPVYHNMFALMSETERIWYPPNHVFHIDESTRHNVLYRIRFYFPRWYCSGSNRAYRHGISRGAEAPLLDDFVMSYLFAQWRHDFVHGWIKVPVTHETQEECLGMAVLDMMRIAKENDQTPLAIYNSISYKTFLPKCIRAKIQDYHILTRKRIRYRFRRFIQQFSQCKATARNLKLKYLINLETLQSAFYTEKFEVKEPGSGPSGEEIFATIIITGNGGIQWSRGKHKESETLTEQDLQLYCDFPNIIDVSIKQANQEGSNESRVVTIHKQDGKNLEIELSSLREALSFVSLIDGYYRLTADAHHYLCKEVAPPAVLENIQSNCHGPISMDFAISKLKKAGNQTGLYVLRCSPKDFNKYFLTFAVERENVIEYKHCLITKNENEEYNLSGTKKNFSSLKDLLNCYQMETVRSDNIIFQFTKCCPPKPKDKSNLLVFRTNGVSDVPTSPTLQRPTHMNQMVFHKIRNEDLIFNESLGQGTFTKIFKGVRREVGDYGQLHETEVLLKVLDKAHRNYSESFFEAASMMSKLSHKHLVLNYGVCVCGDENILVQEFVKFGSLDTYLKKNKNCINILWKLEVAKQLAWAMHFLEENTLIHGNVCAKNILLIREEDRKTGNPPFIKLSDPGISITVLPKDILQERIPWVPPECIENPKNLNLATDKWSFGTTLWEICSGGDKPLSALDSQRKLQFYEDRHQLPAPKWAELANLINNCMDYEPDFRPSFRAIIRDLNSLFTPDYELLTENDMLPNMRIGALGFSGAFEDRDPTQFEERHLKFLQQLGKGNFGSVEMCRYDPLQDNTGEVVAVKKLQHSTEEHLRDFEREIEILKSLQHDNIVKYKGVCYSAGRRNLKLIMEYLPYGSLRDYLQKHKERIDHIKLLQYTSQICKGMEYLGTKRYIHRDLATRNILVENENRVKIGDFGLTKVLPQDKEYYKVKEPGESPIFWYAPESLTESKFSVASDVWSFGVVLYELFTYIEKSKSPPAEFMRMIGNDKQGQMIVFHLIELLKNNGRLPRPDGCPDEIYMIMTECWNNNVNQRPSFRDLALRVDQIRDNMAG

[6] = Volume of distribution at steady state in Sprague-Dawley rat at 1 mg/kg, iv administered as single dose by LC-MS/MS analysis; assay type: ADME, organism-based; conditions: in vivo, read-out: Vdss
Procedure, shortened: (§2)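 Male SD rats (Crl:CD(SD), 7 weeks old), food deprived before dosing; single intravenous dose of 1 mg/kg in 10 v/v% propylene glycol. Blood was sampled at multiple time points up to 24 h. Unchanged compound in plasma was measured by LC/MS/MS. Parameters were calculated from mean plasma concentrations (n=3) at each time point.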

[7] = Oral bioavailability in Sprague-Dawley rat at 1 mg/kg administered as single dose by LC-MS/MS analysis; assay type: ADME, organism-based; conditions: in vivo
Procedure, shortened: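 Fasted male SD rats, 7 weeks old, given 1 mg/kg as a single dose, orally in 0.5 w/v% methylcellulose and intravenously in 10 v/v% propylene glycol. Plasma was sampled up to 24 h and unchanged compound measured by LC/MS/MS. Bioavailability was derived from mean concentrations (n=3 per time point).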

[8] = AUC (0 to infinity) in Sprague-Dawley rat at 1 mg/kg, iv administered as single dose by LC-MS/MS analysis; assay type: ADME, organism-based; parameters: dose 1 mg/kg, time infinity, route intravenous; conditions: in vivo; procedure, shortened: as §2
[9] = AUC (0 to infinity) in Sprague-Dawley rat at 1 mg/kg, po administered as single dose by LC-MS/MS analysis; assay type: ADME, organism-based; parameters: dose 1 mg/kg, route oral, time infinity; conditions: in vivo
Procedure, shortened: as §2, with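 “oral” for “intravenous”, “0.5 w/v% methylcellulose.” for “10 v/v% propylene glycol.”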

[10] = Intrinsic clearance in Sprague-Dawley rat liver microsomes at 0.2 uM in presence of NADPH by LC-MS/MS analysis; assay type: ADME, microsome; conditions: read-out: CLH; procedure, shortened: as §1
[11] = Inhibition of JAK1/JAK3 in Lewis rat splenocytes assessed as reduction in IL-2-induced T cell proliferation after 3 days by alamar blue assay; assay type: cell-based; conditions: 72 h
[12] = Total clearance in Sprague-Dawley rat at 1 mg/kg, iv administered as single dose by LC-MS/MS analysis; assay type: ADME, organism-based; conditions: in vivo; procedure, shortened: as §2
[13] = Half life in Sprague-Dawley rat at 1 mg/kg, po administered as single dose by LC-MS/MS analysis; assay type: ADME, organism-based; conditions: in vivo
Procedure, shortened: as §2, with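 “oral” for “intravenous”, “0.5 w/v% methylcellulose.” for “10 v/v% propylene glycol.”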

[14] = Half life in Sprague-Dawley rat at 1 mg/kg, iv administered as single dose by LC-MS/MS analysis; assay type: ADME, organism-based; conditions: in vivo; procedure, shortened: as §2
[15] = Cmax in Sprague-Dawley rat at 1 mg/kg, po administered as single dose by LC-MS/MS analysis; assay type: ADME, organism-based; parameters: dose 1 mg/kg, route oral; conditions: in vivo
Procedure, shortened: as §2, with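 “oral” for “intravenous”, “0.5 w/v% methylcellulose.” for “10 v/v% propylene glycol.”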

[16] = Tmax in Sprague-Dawley rat at 1 mg/kg, po administered as single dose by LC-MS/MS analysis; assay type: ADME, organism-based; conditions: in vivo
Procedure, shortened: as §2, with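 “oral” for “intravenous”, “0.5 w/v% methylcellulose.” for “10 v/v% propylene glycol.”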

SMILES | IC50 [3] [nM] | IC50 [4] [nM] | IC50 [5] [nM] | CLint scaled at 0.2 µM [10] [mL/min/kg] | also measured
C[C@@H]1CCCC[C@@H]1Nc1c(C(N)=O)cnc2[nH]ccc12 | – | – | – | – | IC50 [1]: 86 nM; CLint scaled [2]: > 1000 mL/min/kg
NC(=O)c1cnc2[nH]ccc2c1NC12CC3CC(CC(C3)C1)C2 | 10 | 110 | 120 | – | –
Br.NC(=O)c1cnc2[nH]ccc2c1NC1C2CC3CC1CC(O)(C3)C2 (configuration not stated) | – | – | – | 124 | Vd [6]: 1.83 L/kg; bioavailability [7]: 45.9%; AUC(0-inf) [8]: 575 ng·h/mL; AUC(0-inf) [9]: 264 ng·h/mL; IC50 [11]: 10 nM; clearance [12]: 29 mL/min/kg; half-life [13]: 127 min; half-life [14]: 283 min; Cmax [15]: 126 ng/mL; Tmax [16]: 15 min
COC12CC3CC(C1)C(Nc1c(C(N)=O)cnc4[nH]ccc14)C(C3)C2 (configuration not stated) | 0.63 | 7.8 | 5 | > 1000 | –
NC(=O)c1cnc2[nH]ccc2c1NC1C2CC3CC1CC(F)(C3)C2 (configuration not stated) | 2.1 | 19 | 11 | > 1000 | –
NC(=O)c1cnc2[nH]ccc2c1NC1C2CC3CC(C2)CC1C3 (configuration not stated) | 2.1 | 12 | 11 | > 1000 | –
NC(=O)c1cnc2[nH]ccc2c1N[C@@H]1C[C@H]2CC[C@@H]1C2 (racemic) | 3.2 | 24 | 15 | 859 | –
